Measured values taken from ChEMBL document CHEMBL3576784, “Azolylthioacetamide: A Highly Promising Scaffold for the Development of Metallo-β-lactamase Inhibitors” (ACS Med Chem Lett, 2015).
Active and inactive are the calls of the source. The calls are words filed in the database; no cut-off is given here.

What was measured:
[1] = biological target: Metallo-beta-lactamase type 2 (Bacteroides fragilis) (UniProt P25910); assay: Inhibition of Bacteroides fragilis metallo-beta-lactamase CcrA expressed in Escherichia coli BL21(DE3) up to 10 uM using cefazolin V substrate pre-incubated for 30 mins by Lineweaver-Burk plot method
Sequence of Metallo-beta-lactamase type 2 (Bacteroides fragilis) (P25910 whole entry): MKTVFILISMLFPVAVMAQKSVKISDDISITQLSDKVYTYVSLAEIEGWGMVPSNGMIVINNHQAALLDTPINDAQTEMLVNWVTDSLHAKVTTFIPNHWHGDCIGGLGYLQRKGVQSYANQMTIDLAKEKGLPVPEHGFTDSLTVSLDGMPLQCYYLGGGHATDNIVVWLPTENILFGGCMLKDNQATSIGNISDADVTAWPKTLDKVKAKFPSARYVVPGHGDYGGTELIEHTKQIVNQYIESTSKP

[2] = Inhibition of metallo-beta-lactamase NDM1 (unknown origin) expressed in Escherichia coli BL21(DE3) up to 10 uM using cefazolin V substrate pre-incubated for 30 mins by Lineweaver-Burk plot method
[3] = biological target: Beta-lactamase L1 (Stenotrophomonas maltophilia) (UniProt P52700); assay: Inhibition of Stenotrophomonas maltophilia metallo-beta-lactamase L1 expressed in Escherichia coli BL21(DE3) up to 10 uM using cefazolin V substrate pre-incubated for 30 mins by Lineweaver-Burk plot method
Sequence of Beta-lactamase L1 (Stenotrophomonas maltophilia) (P52700 34-290 limits assumed): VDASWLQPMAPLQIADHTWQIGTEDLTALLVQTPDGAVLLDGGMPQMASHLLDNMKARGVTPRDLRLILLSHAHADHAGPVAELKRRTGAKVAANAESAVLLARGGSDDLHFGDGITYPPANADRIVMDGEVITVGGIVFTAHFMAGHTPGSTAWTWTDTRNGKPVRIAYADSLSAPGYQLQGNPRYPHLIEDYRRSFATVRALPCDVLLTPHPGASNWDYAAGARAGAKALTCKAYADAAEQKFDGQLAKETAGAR

[4] = biological target: Beta-lactamase L1 (Stenotrophomonas maltophilia) (UniProt P52700); assay: Inhibition of Stenotrophomonas maltophilia metallo-beta-lactamase L1 expressed in Escherichia coli BL21(DE3) assessed as cefalexin V antimicrobial MIC incubated at 37 degC for 12 hrs by macrodilution (tube) broth method (reference value: 8 ug/mL)
Method in brief: (§1)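 β-Lactam antibiotic MIC (μg/mL) against E. coli BL21(DE3) carrying plasmids pMSZ02-CcrA, pET26b-NDM-1, pET26b-ImiS or pET26b-L1. Measured with and without test compound at 16 μg/mL.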

[5] = Inhibition of metallo-beta-lactamase NDM1 (unknown origin) expressed in Escherichia coli BL21(DE3) assessed as cefalexin V antimicrobial MIC incubated at 37 degC for 12 hrs by macrodilution (tube) broth method (reference value: 4 ug/mL); method in brief: as §1
[6] = biological target: Metallo-beta-lactamase type 2 (Bacteroides fragilis) (UniProt P25910); assay: Inhibition of Bacteroides fragilis metallo-beta-lactamase CcrA expressed in Escherichia coli BL21(DE3) assessed as cefalexin V antimicrobial MIC incubated at 37 degC for 12 hrs by macrodilution (tube) broth method (reference value: 4 ug/mL); method in brief: as §1
[7] = biological target: Beta-lactamase (Aeromonas veronii) (UniProt O31272); assay: Inhibition of Aeromonas veronii metallo-beta-lactamase ImiS expressed in Escherichia coli BL21(DE3) assessed as imipenem antimicrobial MIC incubated at 37 degC for 12 hrs by macrodilution (tube) broth method; method in brief: as §1
Sequence of Beta-lactamase (Aeromonas veronii) (O31272 as listed by the source): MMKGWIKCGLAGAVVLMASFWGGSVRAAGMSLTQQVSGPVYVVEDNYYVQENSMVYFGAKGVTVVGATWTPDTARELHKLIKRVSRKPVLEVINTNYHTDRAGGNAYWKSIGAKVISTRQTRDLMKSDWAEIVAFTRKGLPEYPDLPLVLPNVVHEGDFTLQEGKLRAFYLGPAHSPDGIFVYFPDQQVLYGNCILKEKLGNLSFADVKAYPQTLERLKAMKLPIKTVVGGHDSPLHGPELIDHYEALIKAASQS

[8] = biological target: T1, Beta-lactamase IMP-1 (Pseudomonas aeruginosa) (UniProt Q8G9Q0); assay: Inhibition of Pseudomonas aeruginosa metallo-beta-lactamase IMP1 expressed in Escherichia coli BL21(DE3) assessed as imipenem antimicrobial MIC incubated at 37 degC for 12 hrs by macrodilution (tube) broth method (reference value: […] ug/mL)
T1 sequence (whole entry): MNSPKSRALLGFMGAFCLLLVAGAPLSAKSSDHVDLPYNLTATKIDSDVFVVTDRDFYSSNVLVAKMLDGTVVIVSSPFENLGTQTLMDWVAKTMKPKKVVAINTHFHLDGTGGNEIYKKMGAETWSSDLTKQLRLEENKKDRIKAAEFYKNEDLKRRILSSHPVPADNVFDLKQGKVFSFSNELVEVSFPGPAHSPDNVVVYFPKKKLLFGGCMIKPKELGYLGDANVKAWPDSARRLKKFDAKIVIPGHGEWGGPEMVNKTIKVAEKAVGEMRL

Klebsiella pneumoniae = assay: Inhibition of Klebsiella pneumoniae metallo-beta-lactamase expressed in Escherichia coli BL21(DE3) assessed as imipenem antimicrobial MIC incubated at 37 degC for 12 hrs by macrodilution (tube) broth method

Row | inhibition [1] | inhibition [2] | inhibition [3] | MIC [4] [µg/mL] | MIC [5] [µg/mL] | MIC [6] [µg/mL] | MIC [7] [µg/mL] | MIC [8] [µg/mL] | MIC (Klebsiella pneumoniae) [µg/mL] | Structure (SMILES)
1 | inactive | inactive | inactive | 8 | 4 | < 0.125 | 0.5 | 0.25 | 0.5 | O=C(CSc1nnc(-c2ccccc2C(=O)O)[nH]1)Nc1ccc(Cl)cc1
2 | inactive | inactive | inactive | 8 | 4 | < 0.125 | 1 | < 0.125 | 0.5 | O=C(CSc1nnc(-c2ccccc2C(=O)O)[nH]1)Nc1nc2ccccc2s1
3 | inactive | inactive | inactive | 8 | 4 | 4 | 1 | 0.25 | 0.5 | O=C(CSc1nnc(-c2ccccc2C(=O)O)[nH]1)Nc1nc2ccccc2[nH]1
4 | inactive | inactive | inactive | 16 | 4 | 2 | 0.5 | 0.25 | 0.5 | O=C(CSc1nnc(-c2ccccc2C(=O)O)[nH]1)Nc1ccc([N+](=O)[O-])cc1
5 | inactive | inactive | inactive | 64 | 4 | 2 | 0.25 | < 0.125 | 0.5 | O=C(CSc1nnc(-c2ccccc2C(=O)O)[nH]1)Nc1ccccc1Cl
6 | inactive | inactive | inactive | 64 | 4 | 0.5 | < 0.125 | < 0.125 | 0.5 | O=C(CSc1nnc(-c2ccccc2C(=O)O)[nH]1)Nc1cccc(Cl)c1
7 | inactive | inactive | inactive |  |  |  |  |  |  | O=C(O)CCc1nnc(SCC(=O)Nc2ccc(Cl)cc2)[nH]1
8 | inactive | inactive | inactive | 8 | 4 | 2 | 0.25 | < 0.125 | 0.5 | O=C(CSc1nnc(-c2ccccc2C(=O)O)[nH]1)Nc1cccc([N+](=O)[O-])c1
9 | inactive | inactive | inactive | > 128 | 4 | 0.25 | < 0.125 | < 0.125 | 0.5 | O=C(CSc1nnc(-c2ccccc2C(=O)O)[nH]1)Nc1ccccc1[N+](=O)[O-]
10 | inactive | inactive | inactive |  |  |  |  |  |  | O=C(O)CCc1nnc(SCC(=O)Nc2nc3ccccc3[nH]2)[nH]1
11 | inactive | inactive | inactive | 8 | 4 | 4 | 1 | 0.25 | 0.5 | O=C(CSc1nnc(-c2ccccc2C(=O)O)[nH]1)Nc1ccccc1
12 | inactive | inactive | inactive |  |  |  |  |  |  | O=C(O)CCCc1nnc(SCC(=O)Nc2nc3ccccc3[nH]2)[nH]1
13 | inactive | inactive | inactive | 16 | 4 | 4 | 1 | < 0.125 | 0.5 | O=C(CSc1nnc(-c2ccccc2C(=O)O)[nH]1)NCc1ccccc1
14 | inactive | inactive | inactive |  |  |  |  |  |  | O=C(O)CCc1nnc(SCC(=O)Nc2ccccc2)[nH]1
15 | inactive | inactive | inactive |  |  |  |  |  |  | O=C(O)CCc1nnc(SCC(=O)Nc2nc3ccccc3s2)[nH]1
